IC50 data for seven molecules are collected here from ChEMBL document CHEMBL1156676, “Peptidyl 3-substituted 1-hydroxyureas as isosteric analogues of succinylhydroxamate MMP inhibitors” (Eur J Med Chem, 2008).

Where a SMILES comes first, the peptide text is derived from it. The star is where a group is joined. Cbz = O=C(OCc1ccccc1)*

In one experiment the target is T1, Matrilysin (Homo sapiens, UniProt P09237).
T1 sequence (P09237 whole entry): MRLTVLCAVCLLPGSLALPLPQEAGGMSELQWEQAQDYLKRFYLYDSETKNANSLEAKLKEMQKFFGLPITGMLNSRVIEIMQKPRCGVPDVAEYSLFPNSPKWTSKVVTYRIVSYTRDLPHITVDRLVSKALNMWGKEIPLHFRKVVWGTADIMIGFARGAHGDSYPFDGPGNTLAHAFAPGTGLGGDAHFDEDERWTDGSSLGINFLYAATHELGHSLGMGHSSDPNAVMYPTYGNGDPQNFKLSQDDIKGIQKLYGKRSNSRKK
Briefly: Inhibition of human recombinant MMP7. The procedure, abridged: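 MMP-7 proenzyme was APMA-activated (1 mM, 1 h, 37 °C), final 2.4 nM. Incubated 4 h at 25 °C with inhibitor at seven concentrations in Tris 50 mM pH 7.5/NaCl 150 mM/CaCl2 10 mM/Brij 35 0.05%/DMSO 1%. Cleavage of Mca-Lys-Pro-Leu-Gly-Leu-Dpa-Ala-Arg-NH2 was followed fluorimetrically (325/400 nm) every 15 s over 20 min, triplicate.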

Experiment [1] addresses Matrix metalloproteinase-9 (Homo sapiens, UniProt P14780). Briefly: Inhibition of human recombinant MMP9. The procedure, abridged: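 Pro-MMP-9 activated with APMA 1 mM, 1 h, 37 °C, used at 2.7 nM final. Preincubated 4 h at 25 °C with seven inhibitor concentrations in Tris 50 mM pH 7.5, NaCl 150 mM, CaCl2 10 mM, Brij 35 0.05%, DMSO 1%. Hydrolysis of Mca-Lys-Pro-Leu-Gly-Leu-Dpa-Ala-Arg-NH2 monitored by fluorescence (325/400 nm) every 15 s for 20 min, triplicate.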

The target in experiment [2] is 72 kDa type IV collagenase (Homo sapiens, UniProt P08253). As to the kind of experiment: Inhibition of human recombinant MMP2.
The next experiment has as its target T2, Interstitial collagenase (Homo sapiens, UniProt P03956).
T2 sequence (P03956 whole entry): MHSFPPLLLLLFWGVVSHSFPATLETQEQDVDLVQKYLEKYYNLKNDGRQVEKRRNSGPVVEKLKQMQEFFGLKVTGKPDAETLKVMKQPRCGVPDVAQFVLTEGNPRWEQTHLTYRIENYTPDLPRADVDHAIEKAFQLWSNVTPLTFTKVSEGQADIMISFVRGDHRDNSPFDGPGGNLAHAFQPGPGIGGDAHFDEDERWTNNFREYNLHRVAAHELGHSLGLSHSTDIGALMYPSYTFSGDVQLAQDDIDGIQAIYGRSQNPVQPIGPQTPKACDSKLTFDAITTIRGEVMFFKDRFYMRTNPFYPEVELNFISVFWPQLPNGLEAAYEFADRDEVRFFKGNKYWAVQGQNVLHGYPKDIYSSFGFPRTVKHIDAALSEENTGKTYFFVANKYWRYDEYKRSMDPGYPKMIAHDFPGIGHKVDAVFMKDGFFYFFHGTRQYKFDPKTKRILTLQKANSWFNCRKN
Briefly: Inhibition of human recombinant MMP1.

The target in another experiment is Stromelysin-1 (Homo sapiens, UniProt P08254). As to the kind of experiment: Inhibition of human recombinant MMP3.
In another experiment the target is Neutrophil collagenase (Homo sapiens, UniProt P22894). As to the kind of experiment: Inhibition of human recombinant MMP8.
Sequence of Neutrophil collagenase (P22894 whole entry): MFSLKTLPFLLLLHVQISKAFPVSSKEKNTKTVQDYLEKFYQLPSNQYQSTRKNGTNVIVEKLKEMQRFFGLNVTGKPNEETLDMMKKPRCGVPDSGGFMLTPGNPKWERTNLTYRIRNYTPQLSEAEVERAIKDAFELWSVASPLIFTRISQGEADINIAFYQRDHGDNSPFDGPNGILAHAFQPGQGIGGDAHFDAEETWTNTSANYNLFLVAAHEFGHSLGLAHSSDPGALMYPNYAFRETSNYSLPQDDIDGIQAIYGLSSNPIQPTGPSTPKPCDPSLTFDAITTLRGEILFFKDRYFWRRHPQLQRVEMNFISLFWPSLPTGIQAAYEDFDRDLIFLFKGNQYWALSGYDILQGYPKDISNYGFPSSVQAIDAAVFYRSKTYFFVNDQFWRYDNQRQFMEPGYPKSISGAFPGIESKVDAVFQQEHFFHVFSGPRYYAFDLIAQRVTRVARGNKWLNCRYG

Sequence of 72 kDa type IV collagenase (P08253 whole entry): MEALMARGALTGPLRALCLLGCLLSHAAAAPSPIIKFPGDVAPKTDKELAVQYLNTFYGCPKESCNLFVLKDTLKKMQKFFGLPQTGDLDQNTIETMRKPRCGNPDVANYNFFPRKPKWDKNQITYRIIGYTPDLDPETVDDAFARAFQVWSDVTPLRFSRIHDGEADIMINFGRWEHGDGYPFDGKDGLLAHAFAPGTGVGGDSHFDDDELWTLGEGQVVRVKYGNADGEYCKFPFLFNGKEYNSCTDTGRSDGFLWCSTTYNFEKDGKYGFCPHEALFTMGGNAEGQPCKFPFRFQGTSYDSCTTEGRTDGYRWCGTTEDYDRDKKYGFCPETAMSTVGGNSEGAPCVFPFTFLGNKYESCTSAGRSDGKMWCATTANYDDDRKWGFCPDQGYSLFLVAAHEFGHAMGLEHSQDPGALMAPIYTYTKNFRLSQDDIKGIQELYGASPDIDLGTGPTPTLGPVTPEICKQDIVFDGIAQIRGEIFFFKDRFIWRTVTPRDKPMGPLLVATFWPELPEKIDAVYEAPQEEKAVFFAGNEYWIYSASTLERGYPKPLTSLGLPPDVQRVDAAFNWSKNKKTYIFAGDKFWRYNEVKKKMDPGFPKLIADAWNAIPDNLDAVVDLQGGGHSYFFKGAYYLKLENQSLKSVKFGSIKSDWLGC
Sequence of Stromelysin-1 (P08254 whole entry): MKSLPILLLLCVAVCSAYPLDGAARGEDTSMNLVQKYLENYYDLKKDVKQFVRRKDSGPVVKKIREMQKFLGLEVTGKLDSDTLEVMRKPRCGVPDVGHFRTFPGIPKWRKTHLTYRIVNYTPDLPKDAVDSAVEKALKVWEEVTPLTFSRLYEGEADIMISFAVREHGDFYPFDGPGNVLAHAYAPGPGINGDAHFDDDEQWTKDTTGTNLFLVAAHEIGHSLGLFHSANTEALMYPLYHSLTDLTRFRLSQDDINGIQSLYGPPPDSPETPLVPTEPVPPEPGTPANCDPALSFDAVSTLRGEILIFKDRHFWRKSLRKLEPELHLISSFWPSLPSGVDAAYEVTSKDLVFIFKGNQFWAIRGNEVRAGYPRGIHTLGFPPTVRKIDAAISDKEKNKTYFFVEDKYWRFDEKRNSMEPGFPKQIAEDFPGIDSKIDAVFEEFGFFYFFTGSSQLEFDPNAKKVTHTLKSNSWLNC
Sequence of Matrix metalloproteinase-9 (P14780 whole entry): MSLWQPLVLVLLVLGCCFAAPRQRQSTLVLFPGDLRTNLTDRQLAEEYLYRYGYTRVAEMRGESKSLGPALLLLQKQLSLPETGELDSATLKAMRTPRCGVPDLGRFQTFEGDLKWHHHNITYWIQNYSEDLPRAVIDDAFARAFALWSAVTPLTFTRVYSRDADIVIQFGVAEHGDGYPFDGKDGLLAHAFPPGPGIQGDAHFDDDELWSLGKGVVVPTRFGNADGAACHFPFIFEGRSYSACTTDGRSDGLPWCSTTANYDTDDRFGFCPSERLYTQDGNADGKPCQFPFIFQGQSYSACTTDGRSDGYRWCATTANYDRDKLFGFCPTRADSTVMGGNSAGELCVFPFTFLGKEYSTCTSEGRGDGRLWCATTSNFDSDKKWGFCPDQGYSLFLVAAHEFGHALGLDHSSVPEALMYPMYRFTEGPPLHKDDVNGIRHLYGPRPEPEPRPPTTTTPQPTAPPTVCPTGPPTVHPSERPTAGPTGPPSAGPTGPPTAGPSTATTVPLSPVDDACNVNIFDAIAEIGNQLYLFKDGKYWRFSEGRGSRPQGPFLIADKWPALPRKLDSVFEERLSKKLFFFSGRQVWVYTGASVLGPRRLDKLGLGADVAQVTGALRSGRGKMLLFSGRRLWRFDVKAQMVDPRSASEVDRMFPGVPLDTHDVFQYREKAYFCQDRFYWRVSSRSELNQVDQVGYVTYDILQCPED

On to `CNC(=O)[C@H](Cc1ccccc1)NC(=O)[C@@H](CC(=O)NO)CC(C)C`, for which the IC50 at Matrilysin stood at 0.0083 µM; in experiment [1] it was 0.00038 µM.
As for `CNC(=O)[C@H](Cc1ccccc1)NC(=O)[C@@H](N)CC(C)C`, the IC50 (in experiment [2]; on Matrilysin; in experiment [1]) was greater than 300 µM in each case.
Regarding `CNC(=O)[C@H](Cc1ccccc1)NC(=O)[C@@H](CC(C)C)NC(=O)NO`, the IC50 was greater than 300 µM on Interstitial collagenase; greater than 300 µM in experiment [2]; greater than 300 µM at Stromelysin-1; greater than 300 µM at Matrilysin; 150 µM at Neutrophil collagenase; 200 µM in experiment [1].
As for `CNC(=O)[C@H](Cc1ccccc1)NC(=O)[C@H](CC(=O)NO)CC(C)C`, the IC50 was 4.1 µM on Matrilysin and 0.15 µM in experiment [1].
On to `CNC(=O)[C@H](Cc1ccccc1)NC(=O)[C@H](CC(C)C)NC(=O)NO`, for which the IC50 on Interstitial collagenase was 270 µM; in experiment [2] it was 60 µM; at Stromelysin-1, greater than 300 µM; on Matrilysin, greater than 300 µM; at Neutrophil collagenase, 70 µM; in experiment [1], 20 µM.
In the case of `CNC(=O)[C@H](Cc1ccccc1)NC(=O)[C@H](N)CC(C)C`, the IC50 (at Interstitial collagenase; in experiment [2]; at Stromelysin-1; at Matrilysin; on Neutrophil collagenase; in experiment [1]) was greater than 300 µM in each case.
Take `COC(=O)[C@H](Cc1ccccc1)NC(=O)[C@H](CC(C)C)NC(=O)OCc1ccccc1` (Cbz-Leu-Phe-OMe): the IC50 (at Interstitial collagenase; in experiment [2]; at Stromelysin-1; on Matrilysin; at Neutrophil collagenase; in experiment [1]) was greater than 300 µM throughout.
